# According to ChEMBL document CHEMBL1132183 (J Med Chem, 1999):
# Legend:
# [1] = biological target: T1, 5-hydroxytryptamine receptor 1A (Homo sapiens) (UniProt P08908); assay: Eudisimic ratio(ER) is the antilog of the difference between the pKb and pD2 values against 5-hydroxytryptamine 1A receptor; type: functional
# T1 sequence (whole entry): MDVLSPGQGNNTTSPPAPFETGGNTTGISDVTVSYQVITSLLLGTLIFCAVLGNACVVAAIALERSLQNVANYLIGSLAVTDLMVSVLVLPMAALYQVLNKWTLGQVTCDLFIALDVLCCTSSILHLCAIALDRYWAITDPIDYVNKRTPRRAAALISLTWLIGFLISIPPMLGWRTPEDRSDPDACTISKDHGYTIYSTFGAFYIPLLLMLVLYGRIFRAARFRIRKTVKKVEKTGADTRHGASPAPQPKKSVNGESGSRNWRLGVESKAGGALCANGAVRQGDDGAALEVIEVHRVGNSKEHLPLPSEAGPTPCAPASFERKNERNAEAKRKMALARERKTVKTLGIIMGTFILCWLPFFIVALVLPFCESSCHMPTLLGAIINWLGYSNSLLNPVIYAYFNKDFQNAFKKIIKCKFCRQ
# How it was run: (§1)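 Eudismic ratio is the antilog of the difference between the pKb (functional α1 tissue assays) or pD2 (5-HT1A [35S]GTPγS stimulation) of the eutomer and that of its distomer.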
# [2] = biological target: T2, Alpha-1B adrenergic receptor (Homo sapiens, UniProt P35368); assay: Ability to displace [3H]prazosin from human cloned Alpha-1B adrenergic receptor
# T2 sequence (P35368 whole entry): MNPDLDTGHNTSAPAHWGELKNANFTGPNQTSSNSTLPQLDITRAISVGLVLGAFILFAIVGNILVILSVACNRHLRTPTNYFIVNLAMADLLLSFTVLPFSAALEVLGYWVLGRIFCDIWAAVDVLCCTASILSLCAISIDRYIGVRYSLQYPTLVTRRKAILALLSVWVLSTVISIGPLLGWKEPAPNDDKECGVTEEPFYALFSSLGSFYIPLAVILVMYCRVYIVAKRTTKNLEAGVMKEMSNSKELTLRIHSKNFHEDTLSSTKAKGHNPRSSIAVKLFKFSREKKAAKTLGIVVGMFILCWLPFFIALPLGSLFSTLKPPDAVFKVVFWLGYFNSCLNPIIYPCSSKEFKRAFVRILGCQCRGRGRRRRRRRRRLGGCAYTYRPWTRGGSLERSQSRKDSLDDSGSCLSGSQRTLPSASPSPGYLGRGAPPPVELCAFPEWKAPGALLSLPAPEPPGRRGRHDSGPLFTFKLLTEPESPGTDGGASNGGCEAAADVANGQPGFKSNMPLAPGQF
# How it was run: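 Competition binding at cloned human α1 subtypes stably expressed in CHO cells: membranes (30 μg protein) incubated 30 min at 25 °C in 50 mM Tris-HCl pH 7.4 with 0.1–0.4 nM [3H]prazosin and competitor (1 pM–10 μM). Nonspecific binding with 10 μM phentolamine; filtration and scintillation counting. Ki by Cheng–Prusoff; 2–3 experiments in triplicate.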
# [3] = biological target: T3, Alpha-1A adrenergic receptor (Rattus norvegicus) (UniProt P43140); assay: Eudisimic ratio(ER) is the antilog of the defference between the pKb and pD2 values against Alpha-1A adrenergic receptor; how it was run: as §1
# T3 sequence (whole entry): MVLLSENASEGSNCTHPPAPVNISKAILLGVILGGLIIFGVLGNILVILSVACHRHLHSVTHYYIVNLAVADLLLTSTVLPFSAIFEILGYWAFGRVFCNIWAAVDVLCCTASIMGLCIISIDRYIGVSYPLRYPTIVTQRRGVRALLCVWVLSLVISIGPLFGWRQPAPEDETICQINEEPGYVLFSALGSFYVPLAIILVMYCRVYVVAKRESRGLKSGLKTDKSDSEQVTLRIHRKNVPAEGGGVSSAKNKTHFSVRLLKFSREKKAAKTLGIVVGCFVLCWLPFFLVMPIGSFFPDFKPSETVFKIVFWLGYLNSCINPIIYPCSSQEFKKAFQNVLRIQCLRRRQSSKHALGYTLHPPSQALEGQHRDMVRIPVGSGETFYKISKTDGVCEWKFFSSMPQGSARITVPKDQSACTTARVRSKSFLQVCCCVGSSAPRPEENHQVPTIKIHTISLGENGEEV
# [4] = biological target: T1, 5-hydroxytryptamine receptor 1A (Homo sapiens); assay: Eudisimic ratio(ER) is the antilog of the defference between the pKb and pD2 values against 5-hydroxytryptamine 1A receptor; type: functional; how it was run: as §1
structure (smiles),measurement,setting,value
O[C@H]1[C@@H](NC[C@H]2COc3ccccc3O2)CC[C@@H]1Oc1ccccc1,ER,[1],27
O[C@@H]1[C@H](NC[C@H]2COc3ccccc3O2)CC[C@H]1Oc1ccccc1,Ki,[2],46.8 nM
same,ER,[3],> 35
same,ER,[4],123
